This is an account of results in publication PMC7610571 (Nature chemical biology, 2020).

Assay [1] deals with NUDT15. The conditions noted are these: read-out: Km of NUDT15 for 6-thio-dGTP; cited from earlier work.
For assay [2], the system named is NB4 and HL-60 cells. Briefly: Thiopurine/TH1760 dose-matrix, resazurin viability. It is filed as cell-based, human. The conditions noted are these: combined with 6-TG or 6-MP, dose-dependent. A digest of the protocol: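 NB4 and HL-60 cells treated with a dose matrix of 6-TG or 6-MP combined with test compound (pre-treatment 3 h). Resazurin read-out four days after treatment (544/590 nm), viability normalised to DMSO controls. Relative viabilities used for EC50 fitting and SynergyFinder synergy scores. Knockdown matrix in NB4 shRNA lines: 96 h, n=2.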
For orientation: Resazurin is reduced to fluorescent resorufin, in cell work by metabolically active cells.

The target in assay [3] is T1, NUDT15 (Homo sapiens, UniProt Q9NV35).
T1 sequence (Q9NV35 1-164): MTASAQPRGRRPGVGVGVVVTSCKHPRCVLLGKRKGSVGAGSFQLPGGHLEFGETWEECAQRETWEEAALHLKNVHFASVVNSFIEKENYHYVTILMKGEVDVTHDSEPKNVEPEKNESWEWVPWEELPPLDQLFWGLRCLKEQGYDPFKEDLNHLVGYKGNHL
Briefly: PPiLight inorganic pyrophosphate assay, 6-thio-dGTPase activity. It is filed as biochemical. Summed up: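 6-thio-dGTPase activity of 10 nM NUDT15 in 100 mM Tris acetate pH 7.5, 40 mM NaCl, 100 mM Mg acetate, 1 mM DTT, with 2.5 μM 6-thio-dGTP. Test-compound dilution series ran 13.3 μM–75 pM or 15 μM–2.2 nM, depending on compound. Shaken 30 min at 22 °C; formed PPi detected by PPiLight luminescence.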

For assay [4], the system named is BJ-RAS cells versus BJ-hTERT cells. Briefly: Resazurin viability assay, isogenic fibroblasts. It is filed as cell-based, human.
The test system of assay [5] is NB4 cells. Briefly: Alkaline comet assay. It is filed as cell-based, human. The conditions noted are these: NB4, 10 μM TH1760 + 6-TG, 48 h.
Assay [6] concerns the target T1, NUDT15. Briefly: Enzyme-coupled malachite green. The conditions noted are these: MG assay. It is filed as biochemical. A digest of the protocol:
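Excess E. coli pyrophosphatase (0.4 U/mL) added for 20 min, then malachite green for 15 min; A630 read. Buffer-only wells served as the full-inhibition control. Two experiments, each in duplicate.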

For assay [7], the target named is T1, NUDT15. The assay is described as follows: Differential scanning fluorimetry. It is filed as binding. The conditions noted are these: over the DMSO control, dose-dependent. In general terms: In DSF a fluorescence change marks the thermal transition of the protein.

Usually Km stands for the concentration of substrate that gives half-maximal velocity. With `Nc1nc2c(ncn2[C@H]2C[C@H](O)[C@@H](COP(=O)(O)OP(=O)(O)OP(=O)(O)O)O2)c(=S)[nH]1` [Compound 6-thio-dGTP, 6-thio-dGTP], in assay [1], the Km is 2 µM.

On to `O=C(c1ccc2[nH]ccc2c1)N1CCN(S(=O)(=O)c2ccc3[nH]c(=O)oc3c2)CC1` [Compound 18], for which the “reduction of thiopurine EC50 values” in assay [2] is listed as ~ 10 fold. Besides, the “potency improvement as compared to TH884” value in assay [3] is listed as “over 200 fold”. Further, the “sensitization to 6-TG, tumorigenic versus non-transformed cells” value in assay [4] is given as “preferentially sensitized BJ-RAS cells to 6-TG versus their non-transformed counterpart BJ-hTERT cells”. Further, the “6-TG-induced DNA damage (comet tail moment)” value in assay [5] was “potentiated 6-TG-induced DNA damage in NB4 cells”. The “improvement of potency compared to hit compound TH884” value in assay [6] is reported as “more than 200 fold”. In addition, the “increase of NUDT15 melting temperature” value in assay [7] is more than 10 °C.
